Source: ChEMBL document CHEMBL4152376, “Optimization of 8-Hydroxyquinolines as Inhibitors of Catechol O-Methyltransferase” (J Med Chem, 2018)

What was measured:
[1] = Efflux ratio of permeability in MDCK cells; assay type: ADME, cell-based, Canis lupus familiaris; conditions: dog
Procedure, shortened: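 Efflux ratio taken as […] transport across P-glycoprotein-expressing MDCK cells.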

[2] = Ratio of drug level in CSF of Sprague-Dawley rat to unbound plasma concentration in Sprague-Dawley rat at 10 mg/kg, po after 4 hrs by ES-UPLC analysis; assay type: ADME, organism-based; conditions: in vivo
Procedure, shortened: (§1)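 Sprague Dawley rats given 10 mg/kg po; CSF, plasma and brain collected at 4 h. Drug measured in CSF; free plasma and brain levels computed from total levels using plasma protein and brain tissue binding fractions. Free CSF derived from CSF binding by equilibrium dialysis with pooled rat CSF. Ratios taken from these values.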

[3] = biological target: T1, Catechol O-methyltransferase (Rattus norvegicus, UniProt P22734); experiment: Inhibition of c-terminal hexa-His tagged rat MB-COMT expressed in HEK293 cell membrane homogenate using norepinephrine as substrate after 1 hr in presence of SAM by MTase glo methyltransferase assay
T1 sequence (P22734 whole entry): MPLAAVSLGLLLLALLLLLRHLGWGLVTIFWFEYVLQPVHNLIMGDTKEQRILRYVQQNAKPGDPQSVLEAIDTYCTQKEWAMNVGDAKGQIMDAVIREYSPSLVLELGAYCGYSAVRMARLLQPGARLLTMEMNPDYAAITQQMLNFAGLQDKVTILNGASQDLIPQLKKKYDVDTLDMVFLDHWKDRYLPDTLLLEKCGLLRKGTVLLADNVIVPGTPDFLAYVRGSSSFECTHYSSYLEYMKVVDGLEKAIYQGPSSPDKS
Procedure, shortened: (§2)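 Membrane homogenate of HEK293 cells expressing C-terminal His6 MB-COMT (human about 7 ng, rat about 4 ng per well, protein by Bradford […]). 20 µM SAM and 7 µM norepinephrine in 50 mM Tris, 5–10 mM MgCl2, 2.5 mM DTT, pH 6.9, final DMSO 1.5%. 1 h at 37 °C, then MTase-Glo luminescence. […] 4-parameter IC50 fit; triplicate points, three experiments.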

[4] = Drug level in CSF of Sprague-Dawley rat at 10 mg/kg, po after 4 hrs by ES-UPLC analysis; assay type: ADME, organism-based, Cerebrospinal fluid; conditions: read-out: Drug uptake; procedure, shortened: as §1
Rattus norvegicus [5] = experiment: Oral bioavailability in rat at 3/10 mg/kg; assay type: ADME, organism-based; conditions: in vivo
Procedure, shortened: (§3)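 Rat pharmacokinetics after a 1 mpk iv dose (n=3) and a 3 or 10 mpk oral dose (n=3).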

[6] = biological target: T2, Catechol O-methyltransferase (Homo sapiens, UniProt P21964); experiment: Inhibition of c-terminal hexa-His tagged human S-COMT expressed in HEK293-6E cell membrane homogenate using 7,8-dihydroxy-4-methylcoumarin as substrate after 1 hr in presence of SAM by MTase glo methyltransferase assay
T2 sequence (P21964 whole entry): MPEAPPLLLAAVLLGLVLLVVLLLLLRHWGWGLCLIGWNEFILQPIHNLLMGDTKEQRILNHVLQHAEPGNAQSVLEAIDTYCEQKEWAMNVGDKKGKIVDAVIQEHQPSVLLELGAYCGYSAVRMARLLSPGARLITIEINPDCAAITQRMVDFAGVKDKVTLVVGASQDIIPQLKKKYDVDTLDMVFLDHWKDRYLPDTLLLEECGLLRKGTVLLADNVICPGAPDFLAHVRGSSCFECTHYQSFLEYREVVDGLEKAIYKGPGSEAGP
Procedure, shortened: (§4)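 His6-tagged S-COMT (human or rat), expressed in 293-6E cells and purified by Ni-NTA and size exclusion, 1 ng per well. 20 µM SAM and 10 µM 7,8-dihydroxy-4-methylcoumarin in pH 6.9 Tris/MgCl2/DTT buffer, 1.5% DMSO. 1 h at 37 °C, then MTase-Glo luminescence read against a SAH standard curve. […] 4-parameter IC50; triplicate wells, three runs.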

[7] = Fraction unbound in rat plasma by equilibrium dialysis; assay type: ADME, cell-free
Procedure, shortened: (§5)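 Percent free drug in mouse or rat plasma, measured by equilibrium dialysis.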

[8] = biological target: ATP-binding cassette sub-family C member 2 (Homo sapiens, UniProt Q92887); experiment: Inhibition of MRP2 (unknown origin)
Sequence of ATP-binding cassette sub-family C member 2 (Q92887 whole entry): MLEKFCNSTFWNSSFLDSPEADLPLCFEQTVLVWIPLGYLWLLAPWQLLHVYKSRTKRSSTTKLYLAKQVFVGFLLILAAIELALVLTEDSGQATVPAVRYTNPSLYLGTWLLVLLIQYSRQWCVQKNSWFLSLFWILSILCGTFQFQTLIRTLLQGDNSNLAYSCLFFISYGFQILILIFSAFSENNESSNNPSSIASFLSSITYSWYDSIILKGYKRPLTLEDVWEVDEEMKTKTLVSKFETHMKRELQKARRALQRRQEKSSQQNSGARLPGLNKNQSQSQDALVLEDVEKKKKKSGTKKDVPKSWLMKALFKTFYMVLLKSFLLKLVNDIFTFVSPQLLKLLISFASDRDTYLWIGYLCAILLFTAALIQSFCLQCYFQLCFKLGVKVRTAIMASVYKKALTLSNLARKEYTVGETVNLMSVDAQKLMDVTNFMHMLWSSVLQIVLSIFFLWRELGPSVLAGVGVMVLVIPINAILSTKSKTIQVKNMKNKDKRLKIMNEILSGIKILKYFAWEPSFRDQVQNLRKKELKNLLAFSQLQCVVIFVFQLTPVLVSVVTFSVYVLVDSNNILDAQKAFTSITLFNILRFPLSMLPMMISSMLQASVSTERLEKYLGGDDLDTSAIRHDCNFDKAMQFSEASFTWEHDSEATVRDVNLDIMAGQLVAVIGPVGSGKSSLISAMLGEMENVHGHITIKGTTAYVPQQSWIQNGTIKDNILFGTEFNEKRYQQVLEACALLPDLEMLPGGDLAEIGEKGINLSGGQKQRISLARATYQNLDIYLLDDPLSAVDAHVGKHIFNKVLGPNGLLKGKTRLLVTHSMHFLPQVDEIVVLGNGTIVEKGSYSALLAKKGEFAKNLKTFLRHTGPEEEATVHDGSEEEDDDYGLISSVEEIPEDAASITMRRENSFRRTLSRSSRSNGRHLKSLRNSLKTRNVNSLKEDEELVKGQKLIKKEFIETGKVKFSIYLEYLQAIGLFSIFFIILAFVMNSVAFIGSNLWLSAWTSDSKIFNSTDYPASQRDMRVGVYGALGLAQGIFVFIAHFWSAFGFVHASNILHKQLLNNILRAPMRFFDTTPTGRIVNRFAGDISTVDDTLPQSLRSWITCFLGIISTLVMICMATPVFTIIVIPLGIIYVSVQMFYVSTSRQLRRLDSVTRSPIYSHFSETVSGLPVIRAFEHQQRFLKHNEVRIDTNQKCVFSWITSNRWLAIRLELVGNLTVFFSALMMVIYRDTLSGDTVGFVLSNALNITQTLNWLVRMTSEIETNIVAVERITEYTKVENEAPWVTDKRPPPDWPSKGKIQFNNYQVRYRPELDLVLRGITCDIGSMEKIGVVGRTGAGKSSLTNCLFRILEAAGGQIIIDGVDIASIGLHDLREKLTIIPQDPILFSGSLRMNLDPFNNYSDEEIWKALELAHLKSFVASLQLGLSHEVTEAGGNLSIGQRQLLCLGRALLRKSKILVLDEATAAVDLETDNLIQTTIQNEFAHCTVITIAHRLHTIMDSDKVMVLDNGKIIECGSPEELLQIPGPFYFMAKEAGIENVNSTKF

[9] = Unbound drug level in brain of Sprague-Dawley rat at 10 mg/kg, po after 4 hrs by ES-UPLC analysis; assay type: ADME, organism-based; conditions: in vivo; procedure, shortened: as §1
[10] = biological target: T1, Catechol O-methyltransferase; experiment: Inhibition of c-terminal hexa-His tagged rat S-COMT expressed in HEK293-6E cell membrane homogenate using 7,8-dihydroxy-4-methylcoumarin as substrate after 1 hr in presence of SAM by MTase glo methyltransferase assay; procedure, shortened: as §4
Rattus norvegicus [11] = experiment: Volume of distribution at steady state in rat at 1 mg/kg, iv or 3/10 mg/kg, po; assay type: ADME, organism-based; conditions: in vivo; procedure, shortened: as §3
[12] = Protein binding in CSF of Sprague-Dawley rat at 2 uM by equilibrium dialysis; assay type: ADME, tissue-based, Cerebrospinal fluid; conditions: read-out: PB (converted)
Procedure, shortened: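 Binding in pooled rat CSF measured by equilibrium dialysis at 2 µM test concentration.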

Rattus norvegicus [13] = experiment: In vivo inhibition of COMT in Sprague-Dawley rat assessed as HVA levels in CSF at 10 mg/kg, po measured at 4 hrs post dose by LC-MS analysis relative to control; assay type: functional; design: scale not given: the % may be the effect or the level left
Procedure, shortened: (§6)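 Male Sprague Dawley rats (176–200 g on arrival) dosed orally at 10 mg/kg in Tween80/antifoam/methylcellulose suspension, 10 mL/kg, vehicle group as control (n=5–10). At 4 h under isoflurane, CSF drawn from cisterna magna. HVA and DOPAC quantified by LC-MS against standards in 0.01 M perchloric acid/aCSF with d5 internal standards. Reported as % of vehicle.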

[14] = Half life in rat at 1 mg/kg, iv or 3/10 mg/kg, po; assay type: ADME, organism-based; conditions: in vivo; procedure, shortened: as §3
[15] = Clearance in rat hepatocytes assessed as per million cells; assay type: ADME, cell-based, Hepatocyte; conditions: read-out: CLH
[16] = Substrate activity at P-glycoprotein (unknown origin); assay type: ADME; conditions: human
[17] = Plasma concentration C57BL/6J mouse at 10 mg/kg, ip measured at 1 hr post dose; assay type: ADME, organism-based
Procedure, shortened: (§7)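 Male C57BL/6J mice (8 weeks), single ip injection of 10 mg/kg suspended in 0.1% Tween80/0.1% antifoam/1% methylcellulose at 10 mL/kg. Two mice per timepoint; at 1 h, plasma separated at 4 °C and brain homogenized in 4 volumes PBS pH 7.4. Total brain and plasma levels measured.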

[18] = Inhibition of P-glycoprotein (unknown origin); conditions: human
[19] = Unbound plasma concentration in Sprague-Dawley rat 10 mg/kg, po after 4 hrs by ES-UPLC analysis; assay type: ADME, organism-based; conditions: in vivo; procedure, shortened: as §1
[20] = Ratio of drug level in CSF of Sprague-Dawley rat to unbound brain concentration in Sprague-Dawley rat at 10 mg/kg, po after 4 hrs by ES-UPLC analysis; assay type: ADME, organism-based; conditions: in vivo; procedure, shortened: as §1
Rattus norvegicus [21] = experiment: In vivo inhibition of COMT in Sprague-Dawley rat assessed as DOPAC levels in CSF at 10 mg/kg, po measured at 4 hrs post dose by LC-MS analysis relative to control; assay type: functional; procedure, shortened: as §6
[22] = biological target: T3, Broad substrate specificity ATP-binding cassette transporter ABCG2 (Homo sapiens, UniProt Q9UNQ0); experiment: Inhibition of BCRP (unknown origin); assay type: ADME
T3 sequence (Q9UNQ0 whole entry): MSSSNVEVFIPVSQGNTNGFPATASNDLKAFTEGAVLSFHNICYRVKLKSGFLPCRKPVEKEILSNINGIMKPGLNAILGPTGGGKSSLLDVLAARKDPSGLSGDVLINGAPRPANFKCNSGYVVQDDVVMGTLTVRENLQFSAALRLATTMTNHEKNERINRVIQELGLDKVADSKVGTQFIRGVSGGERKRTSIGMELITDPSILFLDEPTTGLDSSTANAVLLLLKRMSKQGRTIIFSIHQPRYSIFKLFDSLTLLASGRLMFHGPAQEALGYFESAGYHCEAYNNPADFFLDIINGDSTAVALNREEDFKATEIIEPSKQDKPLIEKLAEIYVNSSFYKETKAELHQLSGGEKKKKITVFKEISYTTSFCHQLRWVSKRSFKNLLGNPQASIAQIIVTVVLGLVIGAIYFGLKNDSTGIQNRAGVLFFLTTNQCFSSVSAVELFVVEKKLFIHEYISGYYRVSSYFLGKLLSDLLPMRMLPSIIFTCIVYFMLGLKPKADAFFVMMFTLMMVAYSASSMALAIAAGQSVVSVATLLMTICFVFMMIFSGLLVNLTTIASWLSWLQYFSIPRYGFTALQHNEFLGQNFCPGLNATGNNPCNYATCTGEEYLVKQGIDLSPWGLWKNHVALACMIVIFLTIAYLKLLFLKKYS

[23] = Ratio of unbound drug level in CSF of Sprague-Dawley rat to unbound plasma concentration in Sprague-Dawley rat at 10 mg/kg, po after 4 hrs by ES-UPLC analysis; assay type: ADME, organism-based; conditions: CSF and plasma; procedure, shortened: as §1
[24] = Drug uptake in brain of C57BL/6J mouse at 10 mg/kg, ip measured at 1 hr post dose; assay type: ADME, organism-based; conditions: C57BL/6J, brain, read-out: Drug uptake; procedure, shortened: as §7
[25] = biological target: T2, Catechol O-methyltransferase; experiment: Inhibition of c-terminal hexa-His tagged human MB-COMT expressed in HEK293 cell membrane homogenate using norepinephrine as substrate after 1 hr in presence of SAM by MTase glo methyltransferase assay; procedure, shortened: as §2
[26] = Fraction unbound in mouse plasma by equilibrium dialysis; assay type: ADME, cell-free; procedure, shortened: as §5
[27] = Fraction unbound in rat brain by equilibrium dialysis; assay type: ADME, tissue-based
Procedure, shortened: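 Percent free drug in rat brain tissue, measured by equilibrium dialysis.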

[28] = Unbound drug level in brain of Sprague-Dawley rat at 15 mg/kg, ip after 4 hrs by ES-UPLC analysis; assay type: ADME, organism-based; conditions: in vivo, BLD = below limit of detection
[29] = Unbound plasma concentration in Sprague-Dawley rat 15 mg/kg, ip after 4 hrs by ES-UPLC analysis; assay type: ADME, organism-based; conditions: in vivo
[30] = Drug level in CSF of Sprague-Dawley rat at 15 mg/kg, ip after 4 hrs by ES-UPLC analysis; assay type: ADME, organism-based, Cerebrospinal fluid; conditions: in vivo, BLD = below limit of detection

In the case of O=S(=O)(c1cc(F)c(O)c2ncccc12)N1CCCC1, the efflux ratio [1] is reported as 1.2, the Ratio [2] is reported as 6.8 and the IC50 [3] is reported as < 0.001 µM. For the same molecule, the concentration at 4 h [4] was 0.157 µM, the F (Rattus norvegicus [5]) was 73% and the IC50 [6] was 1.58 µM. The Fu [7] was 0.6, the “inhibition (INH)” value [8] was “Not Active” and the “Drug uptake(free)” value [9] was 35 nM. The IC50 [10] was 3.98 µM, the Vdss (Rattus norvegicus [11]) was 2.2 L/kg and the fraction unbound at 2 µM [12] was 0.49. The Activity (Rattus norvegicus [13]) was 72%, the half-life [14] was 2.8 h and the hepatocyte CLint [15] was 21 µL/min/1e6 cells. For the same molecule, the Activity [16] was “Not Active”, the concentration at 1 h [17] was 1.82 µg/mL and the “inhibition (INH)” value [18] was “Not Active”. The “Cp(f)” value [19] was 0.023 µM, the Ratio [20] was 4.4 and the “CSF DOPAC level (% of vehicle)” value (Rattus norvegicus [21]) was 140%. The “inhibition (INH)” value [22] was “Not Active”, the Kp uu at 4 h [23] was 3.3 and the concentration at 1 h [24] was 110 ng/g. For the same molecule, the IC50 [25] was 0.00398 µM.
O=S(=O)(c1ccc(O)c2ncccc12)N1CCCC1Cc1ccccc1 (stereo not given) showed a Fu [26] of 0.5, a fraction unbound [27] of 0.5 and an IC50 [6] of 2 µM. It also gave a hepatocyte CLint [15] of 228 µL/min/1e6 cells, a concentration at 1 h [17] of 0.235 µg/mL and a concentration at 1 h [24] of 109 ng/g. The IC50 [25] was 0.002 µM.
With Cc1ccc(C(=O)c2cc(O)c(O)c([N+](=O)[O-])c2)cc1 [TOLCAPONE] the “Drug uptake(free)” value [28] was “Bld”, the “Cp(f)” value [29] was 0.035 µM and the Drug uptake [30] was “Bld”.
